How the values were obtained:
Hela cells = experiment: Antiproliferative assay; type: cell-based; conditions: Homo sapiens, 72 h, read-out: Antiproliferative IC50, Hela
SiHa cells = experiment: Antiproliferative assay; type: cell-based; conditions: Homo sapiens, 72 h, read-out: Antiproliferative IC50, SiHa
[1] = system: human normal cervical epithelial cells (HcerEpic); experiment: Toxicity in normal cervical epithelial cells; type: cell-based; conditions: Epithelial cell, read-out: IC50, HcerEpic
Summary of the method: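 Cells grown in IMDM with 20% FBS, 100 U/mL penicillin and 100 µg mL−1 streptomycin at 37 °C, humidified 5% CO2. Serially diluted test compound applied for 72 h. Alamar blue (1 mM stock solution) then added for another 5–6 h, with the signal read at 530/590 nm. Data normalised to DMSO vehicle, mean of three independent measurements, and IC50 fitted from the curves.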

[2] = Microsomal stability assay; type: in vitro ADME; conditions: human, human liver microsomes, pH 7.4
[3] = in clinical; cited from earlier work

SMILES | IC50 (Hela cells) [µM] | IC50 (SiHa cells) [µM] | IC50 [1] [µM] | half-life at 0.5 µM [2] [h] | dose-limiting toxicities [3]
O=C(CCCCCCNC(=O)c1cnc(N(c2ccccc2)c2ccccc2)nc1)NO [ACY1215] | 6.8 ± 0.35 | 11.3 ± 0.8 | > 50 | 6.7 | –
O=C(NO)c1ccc(CN(c2cnccn2)c2cnccn2)cc1 [KA2507] | – | – | – | – | no dose-limiting toxicities

From paper PMC12679430 (RSC Advances, 2025)
